Results on 3 compounds are retold here after ChEMBL document CHEMBL1138494, “Human glucagon receptor antagonists with thiazole cores. A novel series with superior pharmacokinetic properties” (J Med Chem, 2009).

Activity calls are given as the source filed them. No cut-off for these calls is given here.

What is called IC50 is the concentration that gives 50% inhibition. For orientation: Cmax means the maximum level reached in the sampled fluid or tissue. A word on the half-life: it is the time in which the quantity being followed falls by half. The term bioavailability denotes dose-corrected exposure relative to a reference, in per cent. One may read the Tmax as the time from dosing to the highest level.

Series [1] is described as follows: Binding affinity to glucagon receptor in monkey liver membrane by membrane filter assay. The class given is cell membranes, Macaca mulatta.
Series [2] concerns the target Glucagon receptor (Mus musculus, UniProt Q61606). The series can be described thus: Binding affinity to glucagon receptor in mouse liver membrane by membrane filter assay. It counts as cell membranes.
Series [3] is described as follows: Cmax in fasted Sprague-Dawley rat at 1.49 mg/kg, iv and 3.19 mg/kg, po. The class given is ADME, organism-based. The following applies: in vivo. In outline: (§1)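 Rats were dosed intravenously and perorally in separate arms, and plasma concentration-time profiles were obtained. Half-life was taken from the iv arm. Clearance, oral bioavailability, Cmax and Tmax were derived from the profiles.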

Series [4] is filed under the species Homo sapiens. The series can be described thus: Selectivity ratio of IC50 for human recombinant glucagon receptor to IC50 for human recombinant GIPR. In outline: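 Competition binding of compounds to recombinant human glucagon and GIP receptors on BHK cell membranes, run in parallel as a scintillation proximity assay and, for selected compounds, as a membrane filtration assay.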

Series [5] can be described thus: Half life in fasted Sprague-Dawley rat plasma at 1.49 mg/kg, iv by HTLC-MS/MS analysis. It counts as ADME, organism-based. Also on record: dose 1.49 mg/kg, route intravenous. In outline:
as §1

Series [6] is described as follows: Binding affinity to glucagon receptor in pig liver membrane by membrane filter assay. The class given is cell membranes, Sus scrofa.
Series [7] in a line: Oral bioavailability in fasted Beagle dog at 0.5 mg/kg. The class given is ADME, organism-based, Canis lupus familiaris. To be noted: in vivo. In outline:
(§2)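 Separate intravenous and peroral dosing arms per compound, with plasma concentration followed against time. Oral bioavailability (F_po) is reported per compound together with the intravenous half-life and clearance. The dose used for each arm is listed per compound.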

The target in series [8] is T1, Gastric inhibitory polypeptide receptor (Homo sapiens, UniProt P48546).
T1 sequence (P48546 whole entry): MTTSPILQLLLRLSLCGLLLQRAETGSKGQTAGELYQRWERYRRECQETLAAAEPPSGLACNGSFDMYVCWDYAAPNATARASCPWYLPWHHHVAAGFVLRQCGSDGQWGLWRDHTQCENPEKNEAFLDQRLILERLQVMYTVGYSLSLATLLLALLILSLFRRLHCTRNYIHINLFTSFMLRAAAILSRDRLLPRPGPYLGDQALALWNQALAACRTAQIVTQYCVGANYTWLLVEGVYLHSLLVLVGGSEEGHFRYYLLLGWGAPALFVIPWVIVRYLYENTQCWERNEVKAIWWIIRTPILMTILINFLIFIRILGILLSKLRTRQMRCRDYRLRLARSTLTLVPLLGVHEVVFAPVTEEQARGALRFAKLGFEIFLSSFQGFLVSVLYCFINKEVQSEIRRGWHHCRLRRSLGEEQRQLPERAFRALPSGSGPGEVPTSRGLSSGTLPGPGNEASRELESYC
As to the kind of experiment: Displacement of [125I]porcine GIP from human recombinant GIPR receptor expressed in BHK cells by scintillation proximity assay. The class given is cell-based. Background: In a radioligand displacement assay an active substance lowers the binding of a labelled ligand.

The species named for series [9] is Homo sapiens. As to the kind of experiment: Selectivity for human recombinant glucagon receptor over human GLP1R.
A short description of series [10]: Half life in fasted Beagle dog at 0.25 mg/kg, iv. It counts as ADME, organism-based, Canis lupus familiaris. Also on record: dose 0.25 mg/kg, route intravenous. The following applies: in vivo. In outline: (§3)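 Dogs were dosed at 0.25 mg/kg iv and 0.5 mg/kg po, and plasma concentration was followed over time. Half-life came from the iv arm; clearance, Cmax and Tmax were also derived.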

Series [11] relates to Hepatocyte. The series can be described thus: Inhibition of glucagon-stimulated glucose production in rat primary hepatocytes. The class given is functional, cell-based.
Series [12] addresses Glucagon receptor (Rattus norvegicus, UniProt P30082). The series can be described thus: Binding affinity to glucagon receptor in rat liver membrane by membrane filter assay. It counts as cell membranes.
The subject of series [13] is Hepatocyte. The series can be described thus: Inhibition of glucagon-stimulated glucose production in human primary hepatocytes preincubated for 10 mins before glucagon addition by NADH-linked hexokinase assay. The class given is functional, cell-based. In outline:
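Cultured primary human hepatocytes were preincubated with compound for 10 min, then glycogenolysis was induced with 5 nM glucagon for 60 min. Glucose in the medium was measured against basal glycogenolysis. Albumin was present in the assay medium. IC50 was calculated from four experiments, mean ± SEM.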

Series [14] can be described thus: Oral bioavailability in fasted Sprague-Dawley rat at 3.19 mg/kg by HTLC-MS/MS analysis. The class given is ADME, organism-based. The following applies: in vivo. An outline of the steps: as §2
The nature of series [15]: Binding affinity to glucagon receptor in dog liver membrane by membrane filter assay. The class given is cell membranes, Canis lupus familiaris.
Series [16] in a line: Clearance in fasted Beagle dog at 0.25 mg/kg, iv and 0.5 mg/kg, po. It counts as ADME, organism-based, Canis lupus familiaris. To be noted: in vivo. An outline of the steps: as §3
The target of series [17] is T2, Glucagon receptor (Homo sapiens, UniProt P47871). The series can be described thus: Binding affinity to human recombinant glucagon receptor expressed in BHK cells by membrane filter assay. It counts as cell-based.
Series [18] concerns the target T2, Glucagon receptor. The series can be described thus: Displacement of [125I]porcine glucagon from human recombinant glucagon receptor expressed in BHK cells by scintillation proximity assay. It counts as cell-based.
Series [19] is described as follows: Cmax in fasted Beagle dog at 0.25 mg/kg, iv and 0.5 mg/kg, po. The class given is ADME, organism-based, Canis lupus familiaris. To be noted: in vivo. An outline of the steps:
as §3

Series [20] in a line: Clearance in fasted Sprague-Dawley rat at 1.49 mg/kg, iv and 3.19 mg/kg, po. It counts as ADME, organism-based. The following applies: in vivo. In outline:
as §1

Series [21] in a line: Tmax in fasted Sprague-Dawley rat at 1.49 mg/kg, iv and 3.19 mg/kg, po. The class given is ADME, organism-based. The following applies: in vivo. An outline of the steps: (§4)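 Plasma concentration–time profiles were recorded after separate intravenous and peroral dosing at the per-compound doses listed. T_max is reported in min alongside C_max (ng/mL), intravenous half-life and clearance ((mL/min)/kg).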

Series [22] can be described thus: Tmax in fasted Beagle dog at 0.25 mg/kg, iv and 0.5 mg/kg, po. To be noted: in vivo. The class given is ADME, organism-based, Canis lupus familiaris. An outline of the steps: as §4
The target in series [23] is T1, Gastric inhibitory polypeptide receptor. As to the kind of experiment: Binding affinity to human recombinant GIPR expressed in BHK cells by membrane filter assay. It counts as cell-based.
The nature of series [24]: Binding affinity to glucagon receptor in rabbit liver membrane by membrane filter assay. It counts as cell membranes, Oryctolagus cuniculus.
Series [25] is described as follows: Half life in fasted Sprague-Dawley rat plasma at 1.60 mg/kg, iv by HTLC-MS/MS analysis. To be noted: 1.6 mg/kg. On the set-up: dose 1.6 mg/kg, route intravenous. It counts as ADME, organism-based. In outline:
as §1

Series [26] is described as follows: Tmax in fasted Sprague-Dawley rat at 1.60 mg/kg, iv and 3.25 mg/kg, po by HTLC-MS/MS analysis. It counts as ADME, organism-based. To be noted: in vivo. An outline of the steps:
as §4

A short description of series [27]: Clearance in fasted Sprague-Dawley rat at 1.60 mg/kg, iv and 3.25 mg/kg, po by HTLC-MS/MS analysis. It counts as ADME, organism-based. To be noted: in vivo, 1.6 mg/kg. In outline:
as §1

Series [28] in a line: Cmax in fasted Sprague-Dawley rat at 1.60 mg/kg, iv and 3.25 mg/kg, po by HTLC-MS/MS analysis. The class given is ADME, organism-based. To be noted: in vivo. An outline of the steps:
as §1

Series [29] is described as follows: Oral bioavailability in fasted Sprague-Dawley rat at 3.25 mg/kg by HTLC-MS/MS analysis. The following applies: in vivo. The class given is ADME, organism-based. An outline of the steps: as §2
A short description of series [30]: Cmax in fasted Sprague-Dawley rat at 1.58 mg/kg, iv and 3.16 mg/kg, po. The class given is ADME, organism-based. To be noted: in vivo. In outline:
as §1

Series [31] is described as follows: Oral bioavailability in fasted Sprague-Dawley rat at 3.16 mg/kg by HTLC-MS/MS analysis. It counts as ADME, organism-based. The following applies: in vivo. In outline: as §2
The nature of series [32]: Half life in fasted Sprague-Dawley rat plasma at 1.58 mg/kg, iv by HTLC-MS/MS analysis. On the set-up: dose 1.58 mg/kg, route intravenous. The class given is ADME, organism-based. In outline: as §1
Series [33] is described as follows: Tmax in fasted Sprague-Dawley rat at 1.58 mg/kg, iv and 3.16 mg/kg, po. It counts as ADME, organism-based. To be noted: in vivo. An outline of the steps:
as §4

The nature of series [34]: Clearance in fasted Sprague-Dawley rat at 1.58 mg/kg, iv and 3.16 mg/kg, po. It counts as ADME, organism-based. The following applies: in vivo. In outline:
as §1

T2 sequence (P47871 whole entry): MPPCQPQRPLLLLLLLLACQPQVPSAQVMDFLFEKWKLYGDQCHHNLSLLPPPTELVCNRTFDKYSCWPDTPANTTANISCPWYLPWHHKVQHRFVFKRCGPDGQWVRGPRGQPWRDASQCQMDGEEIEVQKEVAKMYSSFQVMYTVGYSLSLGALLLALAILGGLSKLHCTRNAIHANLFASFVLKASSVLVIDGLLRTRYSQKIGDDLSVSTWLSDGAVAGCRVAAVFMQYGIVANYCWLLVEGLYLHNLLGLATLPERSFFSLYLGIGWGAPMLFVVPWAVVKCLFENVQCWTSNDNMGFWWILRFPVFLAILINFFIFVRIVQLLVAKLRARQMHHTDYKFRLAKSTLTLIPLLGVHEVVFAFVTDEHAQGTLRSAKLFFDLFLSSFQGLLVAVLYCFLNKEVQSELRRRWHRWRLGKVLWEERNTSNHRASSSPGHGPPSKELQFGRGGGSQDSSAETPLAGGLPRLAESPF
Sequence of Glucagon receptor (Mus musculus, UniProt Q61606) (Q61606 whole entry): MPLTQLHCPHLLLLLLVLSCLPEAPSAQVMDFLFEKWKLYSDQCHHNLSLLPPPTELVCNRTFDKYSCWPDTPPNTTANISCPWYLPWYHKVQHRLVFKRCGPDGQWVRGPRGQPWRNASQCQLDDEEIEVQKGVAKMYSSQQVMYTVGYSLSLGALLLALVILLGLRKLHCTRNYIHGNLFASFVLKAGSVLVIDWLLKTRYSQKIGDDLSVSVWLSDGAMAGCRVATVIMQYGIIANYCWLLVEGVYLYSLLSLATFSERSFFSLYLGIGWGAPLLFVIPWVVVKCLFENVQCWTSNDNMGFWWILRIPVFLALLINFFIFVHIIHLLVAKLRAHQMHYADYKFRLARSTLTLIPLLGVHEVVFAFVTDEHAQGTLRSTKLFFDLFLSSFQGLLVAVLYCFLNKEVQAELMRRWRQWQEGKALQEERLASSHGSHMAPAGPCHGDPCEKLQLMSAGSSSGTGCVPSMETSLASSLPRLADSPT
Sequence of Glucagon receptor (Rattus norvegicus, UniProt P30082) (P30082 whole entry): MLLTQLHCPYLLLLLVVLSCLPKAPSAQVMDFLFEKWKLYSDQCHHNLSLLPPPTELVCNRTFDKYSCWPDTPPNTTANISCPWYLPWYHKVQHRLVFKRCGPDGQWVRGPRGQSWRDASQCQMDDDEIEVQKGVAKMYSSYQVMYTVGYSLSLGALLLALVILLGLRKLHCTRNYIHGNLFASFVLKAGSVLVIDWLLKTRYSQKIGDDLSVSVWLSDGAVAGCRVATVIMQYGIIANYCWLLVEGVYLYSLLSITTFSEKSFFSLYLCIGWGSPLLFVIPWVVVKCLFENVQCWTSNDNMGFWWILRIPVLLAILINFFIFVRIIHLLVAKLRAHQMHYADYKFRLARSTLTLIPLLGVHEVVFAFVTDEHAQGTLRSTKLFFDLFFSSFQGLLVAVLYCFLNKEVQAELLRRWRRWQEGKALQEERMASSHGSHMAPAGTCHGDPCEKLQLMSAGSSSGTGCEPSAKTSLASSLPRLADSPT

As to `O=C(O)CCNC(=O)c1ccc(CN(c2ccc(OC(F)(F)F)cc2)c2nc(-c3ccc(C(F)(F)F)cc3)cs2)cc1`, the 50% inhibitory concentration (IC50) is 72 nM in [1]; 552 nM in [2]; 5300 nM in series [6]; 833 nM in [8]; 2000 nM in [12]; 3600 nM in [13]. For the same compound, the IC50 came to 96 nM in series [15], 51 nM in series [17], 92 nM in series [18] and 480 nM in [23]. For the same compound, the Cmax in series [3] is 638 ng/mL; in series [19], 1000 ng/mL. The fold change (FC) in [4] is 5; in series [9], > 50. Besides, the half-life came out at 7.57 h in series [5] and 3.92 h in series [10]. In addition, the bioavailability was found to be 55% in series [7] and 29% in [14]. The inhibition entry in series [11] was “inactive”. In addition, the results for the clearance in [16] and in series [20] were 0.78 mL/min/kg and 2 mL/min/kg, respectively. Moreover, the figures for the Tmax in [21] and in [22] were > 6 h and 1.47 h, respectively.
With `O=C(O)CCNC(=O)c1ccc(CN(c2ccc(Cl)cc2)c2nc(-c3ccc(C(F)(F)F)cc3)cs2)cc1`, the IC50 in [1] stood at 51 nM; in series [2] it was 372 nM; in series [24] it was 943 nM; in [6], 4000 nM; in series [8], 649 nM; in series [12] it was 1400 nM. Moreover, the IC50 in series [13] worked out at 2700 nM; in series [15], 68 nM; in [17], 53 nM; in series [18], 76 nM; in [23], 410 nM. Also, the half-life in series [25] turned out to be 2.25 h; in series [10] it was 1.33 h. For the same compound, the Tmax in series [26] was 1.5 h; in series [22], 1.75 h. Moreover, the figures for the fold change (FC) in series [4] and in [9] were 5 and > 50, respectively. Besides, the clearance is 5 mL/min/kg in series [27] and 4.66 mL/min/kg in series [16]. Moreover, the bioavailability in series [7] stood at 16%; in series [29], 13%. The Cmax in series [28] stood at 216 ng/mL; in series [19], 120 ng/mL. Also, in [11], the inhibition result was “inactive”.
As for `O=C(O)CCNC(=O)c1ccc(CC(c2ccc(Cl)cc2)c2nc(-c3ccc(C(F)(F)F)cc3)cs2)cc1` (stereo not drawn), the fold change (FC) is 5 in series [4] and > 50 in series [9]. The IC50 was found to be 381 nM in [8], 38 nM in series [17], 96 nM in series [18] and 211 nM in series [23]. The Cmax in series [30] came out at 117 ng/mL. This compound also returned a bioavailability in series [31] of 52%. In addition, in series [32], the half-life was 0.4 h. In series [33], the Tmax is 0.5 h. This compound also showed a clearance in [34] of 28 mL/min/kg.
